Results reported in ChEMBL document CHEMBL4368912, “Discovery and Development of N-[4-(1-Cyclobutylpiperidin-4-yloxy)phenyl]-2-(morpholin-4-yl)acetamide Dihydrochloride (SUVN-G3031): A Novel, Potent, Selective, and Orally Active Histamine H3 Receptor Inverse Agonist with Robust Wake-Promoting Activity” (J Med Chem, 2019).
Active and inactive are the calls of the source. The rule behind the calls is not given here.

Assays:
Histamine H3 receptor = Histamine H3 receptor (Homo sapiens, UniProt Q9Y5N1); test: Displacement of [3]-RAMH from recombinant human histamine H3 receptor expressed in CHO-K1 cell membranes after 60 mins by scintillation counting
Chain of Histamine H3 receptor (Q9Y5N1 whole entry): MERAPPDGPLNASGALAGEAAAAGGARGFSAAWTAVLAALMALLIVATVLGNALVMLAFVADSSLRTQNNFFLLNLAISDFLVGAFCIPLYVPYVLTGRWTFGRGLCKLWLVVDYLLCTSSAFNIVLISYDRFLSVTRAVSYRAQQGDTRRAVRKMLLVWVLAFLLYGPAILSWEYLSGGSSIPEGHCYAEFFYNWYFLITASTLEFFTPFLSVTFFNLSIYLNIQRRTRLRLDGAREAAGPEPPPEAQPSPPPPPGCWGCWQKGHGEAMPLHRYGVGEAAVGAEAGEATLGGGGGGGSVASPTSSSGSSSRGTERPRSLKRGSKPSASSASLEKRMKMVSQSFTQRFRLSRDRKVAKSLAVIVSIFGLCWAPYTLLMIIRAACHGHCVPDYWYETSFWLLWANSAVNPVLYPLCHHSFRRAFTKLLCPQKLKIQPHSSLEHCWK

[1] = Clearance in Wistar rat at 1 mg/kg, iv by LC-MS/MS analysis; format: ADME, organism-based; conditions: in vivo
Summary of the method: (§1)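 Fasted male Wistar rats dosed i.v. in water for injection at 2 mL/kg. Clearance and half-life derived from the i.v. plasma profile.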

[2] = Tmax in Wistar rat at 3 mg/kg, po or 1 mg/kg, iv by LC-MS/MS analysis; format: ADME, organism-based; conditions: in vivo
Summary of the method: (§2)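 Fasted male Wistar rats were dosed orally and intravenously, with water for injection as the vehicle for both routes, at dosing volumes of 10 mL/kg p.o. and 2 mL/kg i.v.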

[3] = Ratio of drug uptake in Wistar rat brain to plasma at 3 mg/kg, po by LC-MS/MS analysis; format: ADME, organism-based; conditions: brain and plasma, read-out: BPR
Summary of the method: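 Fasted male Wistar rats were dosed orally with water for injection as the vehicle. Total brain and plasma concentrations were measured at 1 h after dosing and expressed as a ratio.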

[4] = Half life in Wistar rat at 1 mg/kg, iv by LC-MS/MS analysis; format: ADME, organism-based; conditions: in vivo; summary of the method: as §1
[5] = AUC (0 to 24 hrs) in Wistar rat at 3 mg/kg, po by LC-MS/MS analysis; format: ADME, organism-based; set-up: dose 3 mg/kg, time < 24 hr, route oral; conditions: in vivo
Summary of the method: (§3)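 Fasted male Wistar rats; compound in water for injection, given i.v. (2 mL/kg) or p.o. (10 mL/kg). Plasma exposure measured as AUC0-24hr.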

[6] = Volume of distribution at steady state in Wistar rat at 3 mg/kg, po or 1 mg/kg, iv by LC-MS/MS analysis; format: ADME, organism-based; conditions: in vivo; for Vd: Wistar, read-out: Vdss; summary of the method: as §2
[7] = Oral bioavailability in Wistar rat at 3 mg/kg by LC-MS/MS analysis; format: ADME, organism-based; conditions: in vivo; summary of the method: as §2
[8] = AUC (0 to 24 hrs) in Wistar rat at 1 mg/kg, iv by LC-MS/MS analysis; format: ADME, organism-based; set-up: time < 24 hr, dose 1 mg/kg, route intravenous; conditions: in vivo; for AUC(0-t) at 24 h: Wistar; summary of the method: as §3
[9] = Partition coefficient, log P of the compound; format: physicochemical; conditions: octanol/water
[10] = Dissociation constant, pKa1 of the compound by potentiometric titration assay; format: physicochemical
[11] = Dissociation constant, pKa2 of the compound by potentiometric titration assay; format: physicochemical
[12] = Lipophilicity, log D of the compound at pH 7.4; format: physicochemical; conditions: buffer
Rattus norvegicus = test: In vivo inverse agonist activity at histamine 3 receptor in rat assessed as inhibition of RAMH-induced dipsogenia at 1 to 10 mg/kg, po measured after 3 days; format: functional, organism-based
Summary of the method: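 Rats were dosed orally with 1, 3 or 10 mg/kg, then given (R)-α-methylhistamine 2.5 mg/kg s.c. Water intake (mL) was measured and reported as mean ± SEM.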

`O=C(CN1CCOCC1)Nc1ccc(OC2CCN(C3CCC3)CC2)cc1C(F)(F)F` showed a Ki (Histamine H3 receptor) of 75.8 nM.
Compound `CC(C)N1CCCN(CC(=O)Nc2ccc(OC3CCN(C4CCC4)CC3)cc2)CC1` has a Ki (Histamine H3 receptor) of 0.96 nM.
`C[C@@H]1CCCN1CC(=O)Nc1ccc(CN2CCOCC2)cc1` showed a Ki (Histamine H3 receptor) of 915 nM.
Work on `O=C(NCCN1CCOCC1)c1ccc(OC2CCN(C3CCC3)CC2)cc1` yielded a clearance [1] of 51 mL/min/kg, a Tmax [2] of 1.33 h and a Ki (Histamine H3 receptor) of 2.8 nM. For the same compound, the Kp [3] was 0.07, the half-life [4] was 13.8 h and the AUC(0-t) at 24 h [5] was 347 ng·h/mL. The Vd [6] was 45 L/kg, the bioavailability [7] was 46% and the AUC(0-t) at 24 h [8] was 255 ng·h/mL.
Compound `O=C(Cc1cccnc1)Nc1ccc(OC2CCN(C3CCC3)CC2)cc1` has a Ki (Histamine H3 receptor) of 15.8 nM.
For `C[C@@H]1CCCN1Cc1ccc(NC(=O)CN2CCOCC2)cc1`, the Ki (Histamine H3 receptor) was 3570 nM.
Compound `O=C(CN1CCOCC1)Nc1ccc(N2CCN(C3CCC3)CC2)cc1` has a Ki (Histamine H3 receptor) of 532 nM.
In the case of `CN(C)CC(=O)Nc1ccc(OC2CCN(C3CCC3)CC2)cc1`, the Ki (Histamine H3 receptor) is reported as 6 nM.
In the case of `O=C(NCCN1CCCC1)c1ccc(OC2CCN(C3CCC3)CC2)cc1`, the Ki (Histamine H3 receptor) is reported as 2.9 nM.
`Cc1cc(OC2CCN(C3CCC3)CC2)ccc1NC(=O)CN1CCOCC1` showed a Ki (Histamine H3 receptor) of 22.1 nM.
Work on `C[C@@H]1CCCN1CC(=O)Nc1ccc(OC2CCN(C3CCC3)CC2)cc1` yielded a Ki (Histamine H3 receptor) of 2.6 nM.
Work on `CC(=O)N1CCN(CC(=O)Nc2ccc(OC3CCN(C4CCC4)CC3)cc2)CC1` yielded a Ki (Histamine H3 receptor) of 5.39 nM.
In the case of `O=C(CN1CCCCC1)Nc1ccc(OC2CCN(C3CCC3)CC2)cc1C(F)(F)F`, the Ki (Histamine H3 receptor) is reported as 14.8 nM.
For `O=C(NCCN1CCCC1)c1ccc(OC2CCN(C3CCCC3)CC2)cc1`, the clearance [1] was 156 mL/min/kg, the Tmax [2] was 3.33 h and the Ki (Histamine H3 receptor) was 2.4 nM. For the same compound, the AUC(0-t) at 24 h [5] was 205 ng·h/mL, the Vd [6] was 135 L/kg and the bioavailability [7] was 48%. It also gave an AUC(0-t) at 24 h [8] of 174 ng·h/mL.
For `O=C(Cc1ccncc1)Nc1ccc(OC2CCN(C3CCC3)CC2)cc1.O=C(O)C(O)C(O)C(=O)O`, the clearance [1] was 113 mL/min/kg, the Tmax [2] was 0.25 h and the Ki (Histamine H3 receptor) was 9.51 nM. The Kp [3] was 0.16, the half-life [4] was 1.12 h and the AUC(0-t) at 24 h [5] was 545 ng·h/mL. The Vd [6] was 7 L/kg, the bioavailability [7] was 125% and the AUC(0-t) at 24 h [8] was 145 ng·h/mL.
With `O=C(CN1CCS(=O)(=O)CC1)Nc1ccc(OC2CCN(C3CCC3)CC2)cc1` the Ki (Histamine H3 receptor) was 9.17 nM.
Compound `O=C(CN1CCC(F)CC1)Nc1ccc(OC2CCN(C3CCC3)CC2)cc1` has a Ki (Histamine H3 receptor) of 11 nM.
With `O=C(CN1CCOC(CO)C1)Nc1ccc(OC2CCN(C3CCC3)CC2)cc1` (configuration not stated) the Ki (Histamine H3 receptor) was 4.05 nM.
In the case of `CC(C)N1CCC(Oc2ccc(NC(=O)CN3CCCCC3)cc2)CC1`, the logP [9] is reported as 3.4, the Ki (Histamine H3 receptor) is reported as 3.8 nM and the pKa [10] is reported as 9.4. It also gave a pKa [11] of 7.2 and a logD [12] of 1.6.
Work on `O=C1c2ccc(OC3CCN(C4CCC4)CC3)cc2CCN1C1CCN(C2CCC2)CC1` yielded a Tmax [2] of 6 h, a Kp [3] of 0.41 and an AUC(0-t) at 24 h [5] of 1430 ng·h/mL. It also gave a Vdss [6] of 13 L/kg and an AUC(0-t) at 24 h [8] of 1740 ng·h/mL.
`O=C(CN1CCOCC1)Nc1ccc(OC2CCN(C3CCCC3)CC2)cc1` showed a Ki (Histamine H3 receptor) of 29.9 nM.
Work on `O=C(CN1CCCC1)Nc1ccc(OC2CCN(C3CCC3)CC2)cc1C(F)(F)F` yielded a Ki (Histamine H3 receptor) of 26.9 nM.
With `Cc1cc(OC2CCN(C3CCC3)CC2)ccc1NC(=O)CN1CCC[C@H]1C` the Ki (Histamine H3 receptor) was 2.4 nM.
With `Cc1cc(OC2CCN(C3CCC3)CC2)ccc1NC(=O)CN1CCCC1.Cl.Cl` the Tmax [2] was 2.17 h, the Ki (Histamine H3 receptor) was 1.9 nM and the Kp [3] was 1.2. The AUC(0-t) at 24 h [5] was 1350 ng·h/mL, the Vd [6] was 27 L/kg and the bioavailability [7] was 20%. The AUC ([8]; 24 h) was 3345 ng·h/mL.
Compound `CC(C)N1CCC(Oc2ccc(C(=O)NCCN3CCCCC3)cc2)CC1` has a Ki (Histamine H3 receptor) of 9.5 nM.
In the case of `Clc1ccc(CCCOCCCN2CCCCC2)cc1`, the inhibition (Rattus norvegicus) is reported as “Active”.
